Data as given in ChEMBL document CHEMBL1287751, “Development of a sphingosine kinase 1 specific small-molecule inhibitor” (Bioorg Med Chem Lett, 2010).
Each block holds one compound with its values, some of them ahead of it. Activity calls are given as the source filed them. No cut-off for these calls is given here.

Columns and labels:
Sphingosine kinase 1 [1] = molecular target: T1, Sphingosine kinase 1 (Homo sapiens, UniProt Q9NYA1); experiment: Inhibition of His6x-tagged recombinant sphingosine kinase 1 expressed in HEK293 cells at 10.7 uM; type: cell-based
Procedure, shortened: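 Affinity-purified His6X-tagged SphK1, recombinantly overexpressed in HEK293 cells. Substrate was 25 µM D-erythro-sphingosine in SKAAB buffer, without BSA conjugation or Triton X-100 micelles. Compounds screened at 10.7 µM, with DMSO controls at ≤5% of reaction volume. Reported as % inhibition, averages of two separate experiments.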

[2] = molecular target: T2, Sphingosine kinase 2 (Homo sapiens) (UniProt Q9NRA0); experiment: Inhibition of sphingosine kinase 2
T2 sequence (whole entry): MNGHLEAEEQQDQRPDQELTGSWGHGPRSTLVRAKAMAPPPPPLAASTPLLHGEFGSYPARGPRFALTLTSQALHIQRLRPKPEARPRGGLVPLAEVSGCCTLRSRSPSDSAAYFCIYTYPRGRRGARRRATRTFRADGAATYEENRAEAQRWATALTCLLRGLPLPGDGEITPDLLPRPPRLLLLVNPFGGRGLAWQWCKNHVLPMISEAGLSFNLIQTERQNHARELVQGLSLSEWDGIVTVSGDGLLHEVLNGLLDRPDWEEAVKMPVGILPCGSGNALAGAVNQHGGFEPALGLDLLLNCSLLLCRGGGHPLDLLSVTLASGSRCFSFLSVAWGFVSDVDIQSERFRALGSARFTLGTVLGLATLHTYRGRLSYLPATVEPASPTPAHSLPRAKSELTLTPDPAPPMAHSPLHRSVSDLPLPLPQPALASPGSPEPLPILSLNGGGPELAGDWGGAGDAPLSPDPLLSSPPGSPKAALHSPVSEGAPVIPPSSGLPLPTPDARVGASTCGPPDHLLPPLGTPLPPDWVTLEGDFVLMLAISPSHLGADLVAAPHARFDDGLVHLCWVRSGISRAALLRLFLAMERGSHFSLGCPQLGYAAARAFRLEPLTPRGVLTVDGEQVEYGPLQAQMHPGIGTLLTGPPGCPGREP
Procedure, shortened: (§1)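 SphK2 activity assay in SKAAB buffer supplemented with 1 M KCl. Substrate was D-erythro-sphingosine delivered without BSA or Triton X-100. DMSO ≤5% of reaction volume.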

Sphingosine kinase 1 [3] = molecular target: T1, Sphingosine kinase 1; experiment: Competitive inhibition of recombinant sphingosine kinase 1 using D-erythro-sphingosine as substrate by Lineweaver-Burke plot analysis
Procedure, shortened: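 Recombinant His6X-tagged SphK1, affinity purified from HEK293 overexpression, assayed with varying D-erythro-sphingosine concentrations, with inhibitor absent or at 10 and 17 µM. Sph delivered in SKAAB buffer without BSA conjugation or Triton X-100 micelles. DMSO ≤5% of reaction. Ki and mechanism from linear regression.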

Sphingosine kinase 1 [4] = molecular target: T1, Sphingosine kinase 1; experiment: Inhibition of sphingosine kinase 1 in human A549 cells assessed as reduction in sphingosine-1-phosphate cellular level at 1 uM after 48 hrs by thin layer chromatography relative to control; type: cell-based
Procedure, shortened: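 A549 cells treated with 1 µM compound for 48 h. SphK activity assays were run on whole-cell lysates, lipids were separated by thin layer chromatography, and S1P was compared with DMSO-treated controls.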

[5] = Cytotoxicity against human NCI/ADR cells after 48 hrs by sulforhodamine B assay; type: functional, cell-based; conditions: NCI/ADR-RES
[6] = Cytotoxicity against human U87MG cells after 48 hrs by sulforhodamine B assay; type: functional, cell-based, U-87MG ATCC; conditions: U-87 MG
NCI-H226 = experiment: Cytotoxicity against human NCI-H226 cells after 48 hrs by sulforhodamine B assay; type: functional, cell-based; conditions: NCI-H226, 48 h
HL-60 [7] = experiment: Cytotoxicity against human HL60 cells after 48 hrs by sulforhodamine B assay; type: functional, cell-based; conditions: HL-60, 48 h
NCI-H460 = experiment: Cytotoxicity against human H460 cells after 48 hrs by sulforhodamine B assay; type: functional, cell-based; conditions: NCI-H460, 48 h
MIA PaCa-2 = experiment: Cytotoxicity against human MIAPaCa2 cells after 48 hrs by sulforhodamine B assay; type: functional, cell-based; conditions: MIA PaCa-2, 48 h
PANC-1 = experiment: Cytotoxicity against human PANC1 cells after 48 hrs by sulforhodamine B assay; type: functional, cell-based; conditions: PANC-1, 48 h
MCF7 [8] = experiment: Cytotoxicity against human MCF7 cells after 48 hrs by sulforhodamine B assay; type: functional, cell-based; conditions: MCF7, 48 h
HL-60 [9] = experiment: Cytotoxicity against VCR-resistance human HL60 cells after 48 hrs by sulforhodamine B assay; type: functional, cell-based; conditions: HL-60, 48 h
[10] = molecular target: T2, Sphingosine kinase 2 (Homo sapiens); experiment: Inhibition of sphingosine kinase 2 up to 25 uM; procedure, shortened: as §1
SH-SY5Y = experiment: Cytotoxicity against human SH-SY5Y cells after 48 hrs by sulforhodamine B assay; type: functional, cell-based
[11] = Cytotoxicity against human KG1a cells after 48 hrs by sulforhodamine B assay; type: functional, cell-based; conditions: KG-1a
MCF7 [12] = experiment: Cytotoxicity against human tamoxifen-resistant MCF7 cells after 48 hrs by sulforhodamine B assay; type: functional, cell-based; conditions: MCF7, 48 h
A549 = experiment: Ratio of compound cytotoxicity at 1 uM to SKI-I cytotoxicity for human A549 cells
Sphingosine kinase 1 [13] = molecular target: T1, Sphingosine kinase 1; experiment: Non-competitive inhibition of recombinant sphingosine kinase 1 using ATP as substrate by Lineweaver-Burke plot analysis
[14] = Cytotoxicity against human Kusami-3 cells after 48 hrs by sulforhodamine B assay; type: functional, cell-based; conditions: Kusami-3, 48 h
U-251 = experiment: Cytotoxicity against human U251 cells after 48 hrs by sulforhodamine B assay; type: functional, cell-based; conditions: U-251, 48 h
BXPC-3 = experiment: Cytotoxicity against human BxPC3 cells after 48 hrs by sulforhodamine B assay; type: functional, cell-based; conditions: BXPC-3, 48 h

T1 sequence (Q9NYA1 whole entry): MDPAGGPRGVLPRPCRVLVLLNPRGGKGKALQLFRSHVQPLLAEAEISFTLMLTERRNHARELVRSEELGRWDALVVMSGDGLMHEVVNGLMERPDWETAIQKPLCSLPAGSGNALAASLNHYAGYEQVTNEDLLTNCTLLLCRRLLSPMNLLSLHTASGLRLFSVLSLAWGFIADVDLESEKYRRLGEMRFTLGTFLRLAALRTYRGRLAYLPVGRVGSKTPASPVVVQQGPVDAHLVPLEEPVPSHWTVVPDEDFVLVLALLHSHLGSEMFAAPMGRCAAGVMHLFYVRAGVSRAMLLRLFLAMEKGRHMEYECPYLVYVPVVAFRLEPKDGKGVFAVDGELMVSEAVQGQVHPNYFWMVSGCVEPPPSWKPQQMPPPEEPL

Compound: COc1ccc(-c2cc(C(=O)N/N=C/c3ccccc3O)[nH]n2)cc1
- inhibition (Sphingosine kinase 1 [1]): 33.5%

Compound: COc1ccc(-c2cc(C(=O)N/N=C/c3ccc(OC)c(OC)c3)[nH]n2)cc1
- inhibition (Sphingosine kinase 1 [1]): 44.5%

Compound: O=C(N/N=C/c1cccc(O)c1)c1cc(-c2ccc3ccccc3c2)n[nH]1
- inhibition (Sphingosine kinase 1 [1]): 25.1%

Compound: COc1ccc(/C(C)=N/NC(=O)c2cc(-c3ccc(C)cc3)n[nH]2)cc1OC
- inhibition (Sphingosine kinase 1 [1]): 21.8%

Compound: COc1ccc(-c2cc(C(=O)N/N=C(\C)c3ccc(Cl)cc3)[nH]n2)cc1
- inhibition (Sphingosine kinase 1 [1]): 46.8%

Compound: Cc1ccc(-c2cc(C(=O)N/N=C/c3ccccc3O)[nH]n2)cc1
- inhibition (Sphingosine kinase 1 [1]): 9.8%

Compound: COc1ccc(-c2cc(C(=O)N/N=C/c3cc(O)cc(O)c3)[nH]n2)cc1
- inhibition (Sphingosine kinase 1 [1]): 12.5%

Compound: COc1ccc(-c2cc(C(=O)N/N=C/c3ccc(F)cc3)[nH]n2)cc1
- inhibition (Sphingosine kinase 1 [1]): 27.4%

Compound: O=C(N/N=C/c1ccccc1O)c1cc(-c2ccccc2)n[nH]1
- inhibition (Sphingosine kinase 1 [1]): 11.9%

Continued, in another order:

- inhibition (Sphingosine kinase 1 [1]): 59.3%
Compound: O=C(N/N=C/c1ccccc1O)c1cc(-c2ccc3ccccc3c2)n[nH]1

- inhibition (Sphingosine kinase 1 [1]): 39.5%
Compound: O=C(N/N=C/c1ccc(O)cc1O)c1cc(-c2ccc3ccccc3c2)n[nH]1

- inhibition (Sphingosine kinase 1 [1]): 15.5%
Compound: COc1ccc(-c2cc(C(=O)N/N=C/c3cccc(O)c3)[nH]n2)cc1

- inhibition (Sphingosine kinase 1 [1]): 28%
Compound: O=C(N/N=C/c1ccc(O)cc1)c1cc(-c2ccc3ccccc3c2)n[nH]1

- inhibition (Sphingosine kinase 1 [1]): 30.8%
Compound: COc1ccc(-c2cc(C(=O)N/N=C/c3ccc(O)cc3O)[nH]n2)cc1

- inhibition [2]: Dose-dependent effect
- Ki (Sphingosine kinase 1 [3]): 1060 nM
- inhibition (Sphingosine kinase 1 [4]): Active
Compound: O=C(N/N=C/c1c(O)ccc2ccccc12)c1cc(-c2ccc3ccccc3c2)n[nH]1

- inhibition (Sphingosine kinase 1 [1]): 59.6%
- inhibition [10]: inactive
- Ki (Sphingosine kinase 1 [3]): 1330 nM
- inhibition (Sphingosine kinase 1 [4]): Active
- inhibition (Sphingosine kinase 1 [13]): Active
Compound: COc1ccc(-c2cc(C(=O)N/N=C(\C)c3ccc(OC)c(OC)c3)[nH]n2)cc1
- IC50 [5]: 1500 nM
- IC50 [6]: 600 nM
- IC50 (NCI-H226): 300 nM
- IC50 (HL-60 [7]): 200 nM
- IC50 (NCI-H460): 300 nM
- IC50 (MIA PaCa-2): 100 nM
- IC50 (PANC-1): 100 nM
- IC50 (MCF7 [8]): 1300 nM
- IC50 (HL-60 [9]): 200 nM
- IC50 (SH-SY5Y): 300 nM
- IC50 [11]: 500 nM
- IC50 (MCF7 [12]): 1800 nM
- cytotoxicity ratio (A549): 1.37
- IC50 [14]: 200 nM
- IC50 (U-251): 500 nM
- IC50 (BXPC-3): 200 nM

- inhibition (Sphingosine kinase 1 [1]): 38%
Compound: CCN(CC)c1ccc(/C=N/NC(=O)c2cc(-c3ccc(OC)cc3)n[nH]2)cc1

- inhibition (Sphingosine kinase 1 [1]): 14.3%
Compound: COc1ccc(-c2cc(C(=O)N/N=C/c3ccc(O)cc3)[nH]n2)cc1

- inhibition (Sphingosine kinase 1 [1]): 15.3%
Compound: COc1ccc(-c2cc(C(=O)N/N=C/c3ccc(C(C)C)cc3)[nH]n2)cc1

- inhibition (Sphingosine kinase 1 [1]): 52.5%
Compound: COc1ccc(-c2cc(C(=O)N/N=C/c3ccc4ccccc4c3)[nH]n2)cc1
